In ChEMBL document CHEMBL1165950, “Design and synthesis of new potent anticancer pyrazoles with high FLT3 kinase inhibitory selectivity” (Bioorg Med Chem, 2010):

Key:
Format in all cases: functional
SK-MEL-2 = assay: Cytotoxicity against human SK-MEL-2 cells assessed as cell growth at 0.01 uM after 48 hrs by sulforhodamine B assay; settings: SK-MEL-2, 48 h, read-out: Activity
HL-60(TB) = assay: Cytotoxicity against human HL-60(TB) cells assessed as cell growth at 10 uM; settings: read-out: Activity
Method in brief: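 NCI 60-cell panel screen at a single concentration of 10 µM. Cells are grown in RPMI 1640 with 5% FBS and 2 mM L-glutamine and read by SRB protein staining at 515 nm. Percent growth is measured relative to time-zero and untreated controls; inhibition % is 100 minus growth %.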

[1] = Growth inhibition of human Hs 578T cells after 48 hrs by sulforhodamine B assay; settings: for CC50: read-out: LC50 (the source's name)
Method in brief: (§1)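 NCI 60-cell screen, five-dose mode. Cells grown in RPMI 1640 with 5% FBS and 2 mM L-glutamine and plated at 5000-40,000 cells/well according to doubling time. After 24 h preincubation, a Tz plate was TCA-fixed. Five concentrations (10-fold or 1/2 log dilutions) were applied for 48 h at 37 °C. SRB staining read at 515 nm. IC50 taken from [(Ti-Tz)/(C-Tz)]×100 = 50.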

[2] = Cytotoxicity against human Hs 578T cells assessed as cell growth at 10 uM after 48 hrs by sulforhodamine B assay; settings: read-out: Activity
SF-268 = assay: Cytotoxicity against human SF268 cells assessed as cell growth at 100 nM after 48 hrs by sulforhodamine B assay; settings: SF-268, 48 h, read-out: Activity
SK-MEL-5 [3] = assay: Cytotoxicity against human SK-MEL-5 cells assessed as cell growth at 10 uM; settings: read-out: Activity
Method in brief: (§2)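 NCI-60 screen: cells grown in RPMI 1640 with 5% FBS and 2 mM L-glutamine, plated at 5000–40,000 cells/well according to doubling time, and preincubated 24 h at 37 °C, 5% CO2. The single 10 µM dose (DMSO stock) was added, then incubated 48 h. Cells were TCA-fixed and stained with 0.4% SRB, read at 515 nm, and growth % calculated against time-zero and control plates.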

MDA-MB-231 [4] = assay: Cytotoxicity against human MDA-MB-231 cells assessed as cell growth at 0.001 uM after 48 hrs by sulforhodamine B assay; settings: MDA-MB-231, 48 h, read-out: Activity
OVCAR-4 [5] = assay: Cytotoxicity against human OVCAR4 cells assessed as cell growth at 0.01 uM after 48 hrs by sulforhodamine B assay; settings: OVCAR-4, 48 h, read-out: Activity
BT-549 [6] = assay: Growth inhibition of human BT549 cells after 48 hrs by sulforhodamine B assay; settings: BT-549, 48 h; for CC50: read-out: LC50 (the source's name)
Method in brief: (§3)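 NCI five-dose SRB assay in RPMI 1640 with 5% FBS and 2 mM L-glutamine. Cells were preincubated 24 h, then exposed 48 h at 37 °C to five concentrations (10-fold or half-log serial dilutions from DMSO stocks). TCA fixation, SRB staining, and absorbance at 515 nm followed. IC50 was taken where [(Ti−Tz)/(C−Tz)]×100 = 50, with Tz as time-zero cell density.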

PC-3 = assay: Cytotoxicity against human PC3 cells assessed as cell growth at 100 nM after 48 hrs by sulforhodamine B assay; settings: PC-3, 48 h, read-out: Activity
SW-620 = assay: Cytotoxicity against human SW620 cells assessed as cell growth at 0.01 uM after 48 hrs by sulforhodamine B assay; settings: SW-620, 48 h, read-out: Activity
MDA-MB-468 = assay: Cytotoxicity against human MDA-MB-468 cells assessed as cell growth at 0.01 uM after 48 hrs by sulforhodamine B assay; settings: MDA-MB-468, 48 h, read-out: Activity
MCF7 = assay: Cytotoxicity against human MCF7 cells assessed as cell growth at 0.01 uM after 48 hrs by sulforhodamine B assay; settings: MCF7, 48 h, read-out: Activity
A498 = assay: Growth inhibition of human A498 cells after 48 hrs by sulforhodamine B assay; settings: A498, 48 h; method in brief: as §3
BT-549 [7] = assay: Cytotoxicity against human BT549 cells assessed as cell growth at 0.001 uM after 48 hrs by sulforhodamine B assay; settings: BT-549, 48 h, read-out: Activity
Method in brief: (§4)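 NCI-60 five-dose screen. Cells were grown in RPMI 1640 with 5% FBS and 2 mM L-glutamine, plated at 5000–40,000 cells/well and preincubated for 24 h. Time-zero plates were TCA-fixed. DMSO-solubilized drug was added at five concentrations (10-fold or ½-log serial dilutions) for 48 h at 37 °C, 5% CO2. Cells were TCA-fixed, stained with 0.4% SRB and read at 515 nm. Percent growth used time-zero, control and test absorbances.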

OVCAR-4 [8] = assay: Cytotoxicity against human OVCAR4 cells assessed as cell growth at 10 uM; settings: read-out: Activity; method in brief: as §2
TK-10 = assay: Growth inhibition of human TK10 cells after 48 hrs by sulforhodamine B assay; settings: TK-10, 48 h; for CC50: read-out: LC50 (the source's name); method in brief: as §1
ACHN = assay: Cytotoxicity against human ACHN cells assessed as cell growth at 10 uM after 48 hrs by sulforhodamine B assay; settings: read-out: Activity; method in brief: as §4
SNB-19 = assay: Cytotoxicity against human SNB19 cells assessed as cell growth at 1 uM after 48 hrs by sulforhodamine B assay; settings: SNB-19, 48 h, read-out: Activity
K562 = assay: Cytotoxicity against human K562 cells assessed as cell growth at 1 uM after 48 hrs by sulforhodamine B assay; settings: K562, 48 h, read-out: Activity
MDA-MB-231 [9] = assay: Cytotoxicity against human MDA-MB-231 cells assessed as cell growth at 1 uM after 48 hrs by sulforhodamine B assay; settings: MDA-MB-231, 48 h, read-out: Activity
SF-295 = assay: Cytotoxicity against human SF295 cells assessed as cell growth at 0.01 uM after 48 hrs by sulforhodamine B assay; settings: SF-295, 48 h, read-out: Activity
SK-MEL-5 [10] = assay: Growth inhibition of human SK-MEL-5 cells after 48 hrs by sulforhodamine B assay; settings: SK-MEL-5, 48 h; for CC50: read-out: LC50 (the source's name); method in brief: as §1
DU-145 = assay: Growth inhibition of human DU145 cells after 48 hrs by sulforhodamine B assay; settings: DU-145, 48 h; method in brief: as §3
OVCAR-8 = assay: Cytotoxicity against human OVCAR8 cells assessed as cell growth at 0.01 uM after 48 hrs by sulforhodamine B assay; settings: OVCAR-8, 48 h, read-out: Activity
LOX IMVI = assay: Cytotoxicity against human LOXIMVI cells assessed as cell growth at 0.01 uM after 48 hrs by sulforhodamine B assay; settings: read-out: Activity
NCI-H23 = assay: Growth inhibition of human NCI-H23 cells after 48 hrs by sulforhodamine B assay; settings: NCI-H23, 48 h; for CC50: read-out: LC50 (the source's name); method in brief: as §1
OVCAR-4 [11] = assay: Cytotoxicity against human OVCAR4 cells assessed as cell growth at 10 uM after 48 hrs by sulforhodamine B assay; settings: OVCAR-4, 48 h, read-out: Activity

Structure (SMILES): COc1cc(C)cc(-c2nn(CC#N)cc2-c2ccnc(-c3ccc(N(C)C)cc3)c2)c1
- growth at 0.01 µM (SK-MEL-2): 116%
- growth at 10 µM (HL-60(TB)): 1.48%
- GI50 [1]: 0.264 µM
- TGI [1]: 0.695 µM
- CC50 [1]: > 100 µM
- growth at 10 µM [2]: -5%
- growth at 0.1 µM (SF-268): 31%
- growth at 10 µM (SK-MEL-5 [3]): 2.26%
- growth at 0.001 µM (MDA-MB-231 [4]): 97%
- growth at 0.01 µM (OVCAR-4 [5]): 98%
- GI50 (BT-549 [6]): 1.62 µM
- TGI (BT-549 [6]): 7.33 µM
- CC50 (BT-549 [6]): > 100 µM
- growth at 0.1 µM (PC-3): 14%
- growth at 0.01 µM (SW-620): 90%
- growth at 0.01 µM (MDA-MB-468): 74%
- growth at 0.01 µM (MCF7): 38%
- GI50 (A498): 0.246 µM
- LC50 (A498): > 100 µM
- TGI (A498): 0.818 µM
- growth at 0.001 µM (BT-549 [7]): 105%
- growth at 10 µM (OVCAR-4 [8]): 17.1%
- GI50 (TK-10): 0.101 µM
- TGI (TK-10): 78.9 µM
- CC50 (TK-10): > 100 µM
- growth at 10 µM (ACHN): -18%
- growth at 1 µM (SNB-19): 19%
- growth at 1 µM (K562): 4%
- growth at 1 µM (MDA-MB-231 [9]): -15%
- growth at 0.01 µM (SF-295): 94%
- GI50 (SK-MEL-5 [10]): 0.269 µM
- TGI (SK-MEL-5 [10]): 0.672 µM
- CC50 (SK-MEL-5 [10]): 24 µM
- GI50 (DU-145): 0.319 µM
- LC50 (DU-145): > 100 µM
- TGI (DU-145): 1.11 µM
- growth at 0.01 µM (OVCAR-8): 97%
- growth at 0.01 µM (LOX IMVI): 105%
- GI50 (NCI-H23): 0.514 µM
- TGI (NCI-H23): > 100 µM
- CC50 (NCI-H23): > 100 µM
- growth at 10 µM (OVCAR-4 [11]): 15%

Structure (SMILES): Cc1cc(O)cc(-c2nn(CC#N)cc2-c2ccnc(-c3ccc(N(C)C)cc3)c2)c1
- growth at 0.01 µM (SK-MEL-2): 108%
- growth at 10 µM (HL-60(TB)): 7.44%
- GI50 [1]: 2.13 µM
- TGI [1]: 7 µM
- CC50 [1]: > 100 µM
- growth at 10 µM [2]: -32%
- growth at 0.1 µM (SF-268): 90%
- growth at 10 µM (SK-MEL-5 [3]): -16.3%
- growth at 0.001 µM (MDA-MB-231 [4]): 99%
- growth at 0.01 µM (OVCAR-4 [5]): 108%
- GI50 (BT-549 [6]): 2.77 µM
- TGI (BT-549 [6]): 12.1 µM
- CC50 (BT-549 [6]): > 100 µM
- growth at 0.1 µM (PC-3): 94%
- growth at 0.01 µM (SW-620): 90%
- growth at 0.01 µM (MDA-MB-468): 91%
- growth at 0.01 µM (MCF7): 89%
- GI50 (A498): 3.03 µM
- LC50 (A498): > 100 µM
- TGI (A498): 13.4 µM
- growth at 0.001 µM (BT-549 [7]): 96%
- growth at 10 µM (OVCAR-4 [8]): 29.9%
- GI50 (TK-10): 8.4 µM
- TGI (TK-10): 57.8 µM
- CC50 (TK-10): > 100 µM
- growth at 10 µM (ACHN): -30%
- growth at 1 µM (SNB-19): 28%
- growth at 1 µM (K562): 7%
- growth at 1 µM (MDA-MB-231 [9]): 11%
- growth at 0.01 µM (SF-295): 89%
- GI50 (SK-MEL-5 [10]): 1.99 µM
- TGI (SK-MEL-5 [10]): 5.75 µM
- CC50 (SK-MEL-5 [10]): 22.9 µM
- GI50 (DU-145): 2.75 µM
- LC50 (DU-145): 53.2 µM
- TGI (DU-145): 8.57 µM
- growth at 0.01 µM (OVCAR-8): 97%
- growth at 0.01 µM (LOX IMVI): 104%
- GI50 (NCI-H23): 4.48 µM
- TGI (NCI-H23): 24.8 µM
- CC50 (NCI-H23): > 100 µM
- growth at 10 µM (OVCAR-4 [11]): 9%

Structure (SMILES): COc1cc(C)cc(-c2nn(CC#N)cc2-c2ccc(-c3cccc(C(C)=O)c3)nc2)c1
- growth at 0.01 µM (SK-MEL-2): 89%
- growth at 10 µM (HL-60(TB)): 8.33%
- GI50 [1]: 1.28 µM
- TGI [1]: 3.87 µM
- CC50 [1]: 31.2 µM
- growth at 10 µM [2]: -57%
- growth at 0.1 µM (SF-268): 91%
- growth at 10 µM (SK-MEL-5 [3]): 4.86%
- growth at 0.001 µM (MDA-MB-231 [4]): 102%
- growth at 0.01 µM (OVCAR-4 [5]): 97%
- GI50 (BT-549 [6]): 2.73 µM
- TGI (BT-549 [6]): 15.1 µM
- CC50 (BT-549 [6]): > 100 µM
- growth at 0.1 µM (PC-3): 85%
- growth at 0.01 µM (SW-620): 91%
- growth at 0.01 µM (MDA-MB-468): 82%
- growth at 0.01 µM (MCF7): 97%
- GI50 (A498): 1.08 µM
- LC50 (A498): 72.5 µM
- TGI (A498): 5.14 µM
- growth at 0.001 µM (BT-549 [7]): 99%
- growth at 10 µM (OVCAR-4 [8]): 31.7%
- GI50 (TK-10): 3.28 µM
- TGI (TK-10): 11.5 µM
- CC50 (TK-10): > 100 µM
- growth at 10 µM (ACHN): 4%
- growth at 1 µM (SNB-19): 39%
- growth at 1 µM (K562): 5%
- growth at 1 µM (MDA-MB-231 [9]): 13%
- growth at 0.01 µM (SF-295): 98%
- GI50 (SK-MEL-5 [10]): 1.54 µM
- TGI (SK-MEL-5 [10]): 6.79 µM
- CC50 (SK-MEL-5 [10]): 39.8 µM
- GI50 (DU-145): 1.98 µM
- LC50 (DU-145): > 100 µM
- TGI (DU-145): 4.95 µM
- growth at 0.01 µM (OVCAR-8): 88%
- growth at 0.01 µM (LOX IMVI): 96%
- GI50 (NCI-H23): 3.45 µM
- TGI (NCI-H23): 84 µM
- CC50 (NCI-H23): > 100 µM
- growth at 10 µM (OVCAR-4 [11]): 10%
